The target in series [1] is Serine/threonine-protein kinase NLK (Homo sapiens) (UniProt Q9UBE8). Briefly: Binding affinity to wild-type human full length NLK (M13 to E527 residues) expressed in bacterial expression system assessed as remaining unbound target protein level at 1000 nM by Kinomescan method relative to control. The gist of the method: (§1)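 Single-point competition binding screen across a panel of 468 kinases and mutants, with the inhibitor at 1 μM. Binding is read out as percent of a DMSO control, and targets below 1 percent control were classed as strong binders.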

Series [2] has as its target Casein kinase II subunit alpha (Homo sapiens) (UniProt P68400). Description: Binding affinity to wild-type human full length CSNK2A1 (M1 to Q391 residues) expressed in mammalian expression system assessed as remaining unbound target protein level at 1000 nM by Kinomescan method relative to control. The procedure, abridged: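 KINOMEscan competitive binding profile at 1 μM inhibitor. Remaining target binding reported as percent of DMSO control.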

Series [3] addresses Mitogen-activated protein kinase kinase kinase kinase 2 (Homo sapiens) (UniProt Q12851). Description: Binding affinity to wild-type human partial length MAP4K2 (M1 to G318 residues) expressed in mammalian expression system assessed as remaining unbound target protein level at 1000 nM by Kinomescan method relative to control. The procedure, abridged: (§2)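 KINOMEscan binding panel of 468 kinases/mutants. Inhibitor was tested at a single concentration of 1 μM. Binding is reported as percent of control, defined relative to a DMSO control.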

Series [4] deals with Cyclin-dependent kinase 7 (Homo sapiens) (UniProt P50613). Description: Inhibition of CDK7 in human MV4-11 cells assessed as decrease in RNA polymerase 2 phosphorylation at Ser 5 residues up to 3 uM after 2 hrs by immunoblotting analysis. It is filed as cell-based.
Series [5] addresses Myosin-IIIa (Homo sapiens) (UniProt Q8NEV4). Briefly: Binding affinity to wild-type human partial length MYO3A (M1 to K338 residues) expressed in bacterial expression system assessed as remaining unbound target protein level at 1000 nM by Kinomescan method relative to control.
Series [6] has as its system Tyrosine-protein kinase ABL1 (Homo sapiens), P00519 [F317I]. Description: Binding affinity to human phosphorylated ABL1 F317I mutant (S229 to K512 residues) expressed in mammalian expression system assessed as remaining unbound target protein level at 1000 nM by Kinomescan method relative to control. The gist of the method:
as §1

Series [7] addresses Serine/threonine-protein kinase/endoribonuclease IRE1 (Homo sapiens) (UniProt O75460). Briefly: Binding affinity to wild-type human partial length ERN1 (S551 to E852 residues) expressed in mammalian expression system assessed as remaining unbound target protein level at 1000 nM by Kinomescan method relative to control. The procedure, abridged: as §2
Series [8] addresses Serine/threonine-protein kinase TNNI3K (Homo sapiens) (UniProt Q59H18). Description: Binding affinity to wild-type human full length TNNI3K (M1 to S835 residues) expressed in bacterial expression system assessed as remaining unbound target protein level at 1000 nM by Kinomescan method relative to control. The gist of the method:
(§3)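 KINOMEscan competition binding profile across a panel of 468 kinases and mutants, with the inhibitor tested at a single concentration of 1 μM. Binding is reported as percent of control, meaning signal relative to a DMSO control.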

A short description of series [9]: AUC (0 to infinity) in mouse at 3 mg/kg, iv by LC-MS/MS analysis. The class given is ADME, organism-based. Set-up: dose 3 mg/kg, route intravenous, time infinity. The note with it: in vivo. The gist of the method: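 Non-compartmental PK. Male SD rats 190-210 g, mice and beagle dogs acclimatized one week, fasted 12 h with water, split into iv and po groups (mice 48, rats 6, dogs 6). iv 3/3/2 mg/kg (mice/rats/dogs); po 10/20/10 mg/kg; vehicle DMSO in 5% glucose water. Blood at 2 or 5 to 720 min; plasma protein-precipitated with methanol, caffeine internal standard, LC-MS/MS.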

For the next series, the species on record is Homo sapiens. Briefly: Selectivity ratio of IC50 for recombinant full length His/GST-tagged human CDK5/p25 to IC50 for recombinant full length His-tagged human CDK9/CyclinT1.
Series [10] is described as follows: Clearance in beagle dog at 2 mg/kg, iv by LC-MS/MS analysis. It is filed as ADME, organism-based, Canis lupus familiaris. The note with it: in vivo.
The target of series [11] is Serine/threonine-protein kinase ULK2 (Homo sapiens) (UniProt Q8IYT8). Briefly: Binding affinity to wild-type human partial length ULK2 (M1 to S301 residues) expressed in mammalian expression system assessed as remaining unbound target protein level at 1000 nM by Kinomescan method relative to control.
Sequence of Serine/threonine-protein kinase ULK2 (Homo sapiens) (Q8IYT8 whole entry, the tested form may be a part): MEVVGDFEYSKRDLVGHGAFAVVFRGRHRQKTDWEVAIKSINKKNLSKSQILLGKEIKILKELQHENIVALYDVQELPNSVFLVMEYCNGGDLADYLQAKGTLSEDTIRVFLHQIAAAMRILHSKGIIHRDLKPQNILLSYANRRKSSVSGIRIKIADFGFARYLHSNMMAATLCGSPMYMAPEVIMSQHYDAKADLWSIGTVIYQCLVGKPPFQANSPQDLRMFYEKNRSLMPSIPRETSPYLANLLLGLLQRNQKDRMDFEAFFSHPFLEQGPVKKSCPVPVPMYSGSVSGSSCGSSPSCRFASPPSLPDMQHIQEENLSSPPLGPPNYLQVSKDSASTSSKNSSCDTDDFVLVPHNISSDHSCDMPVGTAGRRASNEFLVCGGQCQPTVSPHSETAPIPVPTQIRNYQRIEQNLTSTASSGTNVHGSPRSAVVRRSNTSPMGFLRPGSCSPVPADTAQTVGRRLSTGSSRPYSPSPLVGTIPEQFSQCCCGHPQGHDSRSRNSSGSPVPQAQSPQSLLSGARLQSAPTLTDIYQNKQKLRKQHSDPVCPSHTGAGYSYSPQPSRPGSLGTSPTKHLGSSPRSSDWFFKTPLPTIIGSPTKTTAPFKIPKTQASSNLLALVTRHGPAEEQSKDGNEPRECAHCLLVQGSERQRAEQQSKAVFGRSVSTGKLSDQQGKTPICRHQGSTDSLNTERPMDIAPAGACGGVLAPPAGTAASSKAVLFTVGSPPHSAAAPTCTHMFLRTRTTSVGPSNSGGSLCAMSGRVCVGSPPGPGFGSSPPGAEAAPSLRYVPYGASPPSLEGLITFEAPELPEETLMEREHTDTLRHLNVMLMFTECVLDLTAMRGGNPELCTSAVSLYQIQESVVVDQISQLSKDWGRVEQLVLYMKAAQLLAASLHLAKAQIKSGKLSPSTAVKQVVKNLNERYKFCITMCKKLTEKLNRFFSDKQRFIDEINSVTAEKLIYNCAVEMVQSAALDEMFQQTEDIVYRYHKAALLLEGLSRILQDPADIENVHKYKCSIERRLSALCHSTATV
In series [12] the target is 5'-AMP-activated protein kinase catalytic subunit alpha-1 (Homo sapiens) (UniProt Q13131). Description: Binding affinity to wild-type human partial length AMPK alpha1 (M1 to E306 residues) expressed in bacterial expression system assessed as remaining unbound target protein level at 1000 nM by Kinomescan method relative to control. The procedure, abridged: as §3
Series [13] has as its target Tyrosine-protein kinase BTK (Homo sapiens) (UniProt Q06187). Description: Binding affinity to wild-type human full length BTK (M1 to S659 residues) expressed in mammalian expression system assessed as remaining unbound target protein level at 1000 nM by Kinomescan method relative to control. The gist of the method: as §1
Series [14] concerns the target Ribosomal protein S6 kinase alpha-1 (Homo sapiens) (UniProt Q15418). Description: Binding affinity to wild-type human partial length C-termianl RSK1 kinase domain 2 (P360 to L681 residues) expressed in bacterial expression system assessed as remaining unbound target protein level at 1000 nM by Kinomescan method relative to control. The gist of the method: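 Profiled in a KINOMEscan binding panel with the inhibitor at a single concentration of 1 μM. Binding to each kinase was read out as percent of control, relative to a DMSO control. Strong binders were defined as those with a percent control value below 1.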

For series [15], the target named is SRSF protein kinase 3 (Homo sapiens) (UniProt Q9UPE1). Briefly: Binding affinity to wild-type human partial length SRPK3 (P41 to P567 residues) expressed in bacterial expression system assessed as remaining unbound target protein level at 1000 nM by Kinomescan method relative to control.
Another series has as its system HL-60. Description: Antiproliferative activity against human HL60 cells after 72 hrs by Celltiter-Glo assay. The class given is functional. The note with it: HL-60, 72 h. The gist of the method:
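Cells seeded at 3000/well in 96-well plates, exposed to serially diluted compound for 72 h at 37 °C, 5% CO2. Viability read by CellTiter-Glo luminescence and normalized to DMSO control. GI50 derived from curve fit, mean of three independent measurements. Culture media: DMEM/10% FBS for adherent lines; IMDM for MV4-11 and MEC-1/2; RPMI 1640 for suspension lines and CHL.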
Background: In ATP-based viability assays light output follows the ATP content of the culture.

Series [16] has as its target Receptor-interacting serine/threonine-protein kinase 4 (Homo sapiens) (UniProt P57078). Briefly: Binding affinity to wild-type human partial length RIPK4 (M1 to V303 residues) expressed in mammalian expression system assessed as remaining unbound target protein level at 1000 nM by Kinomescan method relative to control.
The target of series [17] is Dual specificity protein kinase TTK (Homo sapiens) (UniProt P33981). Briefly: Binding affinity to wild-type human partial length TTK (N505 to V798 residues) expressed in bacterial expression system assessed as remaining unbound target protein level at 1000 nM by Kinomescan method relative to control.
Series [18] concerns the target Serine/threonine-protein kinase PAK 5 (Homo sapiens) (UniProt Q9P286). Description: Binding affinity to wild-type human partial length PAK7 (Y400 to H719 residues) expressed in bacterial expression system assessed as remaining unbound target protein level at 1000 nM by Kinomescan method relative to control.

The source made the active and inactive calls.

Sequence of Serine/threonine-protein kinase PAK 5 (Homo sapiens) (Q9P286 whole entry, looked up, the tested form may be a part): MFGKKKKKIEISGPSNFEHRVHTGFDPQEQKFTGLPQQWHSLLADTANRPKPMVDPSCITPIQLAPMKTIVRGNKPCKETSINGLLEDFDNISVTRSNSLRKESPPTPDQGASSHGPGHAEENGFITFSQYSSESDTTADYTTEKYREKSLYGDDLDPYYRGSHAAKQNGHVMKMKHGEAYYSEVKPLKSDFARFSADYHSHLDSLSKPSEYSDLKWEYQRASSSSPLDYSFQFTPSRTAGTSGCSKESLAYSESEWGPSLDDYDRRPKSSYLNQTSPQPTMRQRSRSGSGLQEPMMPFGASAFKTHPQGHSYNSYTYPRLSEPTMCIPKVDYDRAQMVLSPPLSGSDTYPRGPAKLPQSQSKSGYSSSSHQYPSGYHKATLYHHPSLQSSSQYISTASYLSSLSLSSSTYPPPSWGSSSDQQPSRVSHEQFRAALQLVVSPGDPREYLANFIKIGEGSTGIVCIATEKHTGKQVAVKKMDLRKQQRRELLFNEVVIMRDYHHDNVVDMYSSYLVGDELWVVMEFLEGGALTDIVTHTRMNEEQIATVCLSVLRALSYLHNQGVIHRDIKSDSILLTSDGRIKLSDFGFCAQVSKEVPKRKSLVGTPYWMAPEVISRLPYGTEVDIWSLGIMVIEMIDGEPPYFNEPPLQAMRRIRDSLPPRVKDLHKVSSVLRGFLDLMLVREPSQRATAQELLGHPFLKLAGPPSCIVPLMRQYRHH
Sequence of Serine/threonine-protein kinase TNNI3K (Homo sapiens) (Q59H18 whole entry, the tested form may be a part): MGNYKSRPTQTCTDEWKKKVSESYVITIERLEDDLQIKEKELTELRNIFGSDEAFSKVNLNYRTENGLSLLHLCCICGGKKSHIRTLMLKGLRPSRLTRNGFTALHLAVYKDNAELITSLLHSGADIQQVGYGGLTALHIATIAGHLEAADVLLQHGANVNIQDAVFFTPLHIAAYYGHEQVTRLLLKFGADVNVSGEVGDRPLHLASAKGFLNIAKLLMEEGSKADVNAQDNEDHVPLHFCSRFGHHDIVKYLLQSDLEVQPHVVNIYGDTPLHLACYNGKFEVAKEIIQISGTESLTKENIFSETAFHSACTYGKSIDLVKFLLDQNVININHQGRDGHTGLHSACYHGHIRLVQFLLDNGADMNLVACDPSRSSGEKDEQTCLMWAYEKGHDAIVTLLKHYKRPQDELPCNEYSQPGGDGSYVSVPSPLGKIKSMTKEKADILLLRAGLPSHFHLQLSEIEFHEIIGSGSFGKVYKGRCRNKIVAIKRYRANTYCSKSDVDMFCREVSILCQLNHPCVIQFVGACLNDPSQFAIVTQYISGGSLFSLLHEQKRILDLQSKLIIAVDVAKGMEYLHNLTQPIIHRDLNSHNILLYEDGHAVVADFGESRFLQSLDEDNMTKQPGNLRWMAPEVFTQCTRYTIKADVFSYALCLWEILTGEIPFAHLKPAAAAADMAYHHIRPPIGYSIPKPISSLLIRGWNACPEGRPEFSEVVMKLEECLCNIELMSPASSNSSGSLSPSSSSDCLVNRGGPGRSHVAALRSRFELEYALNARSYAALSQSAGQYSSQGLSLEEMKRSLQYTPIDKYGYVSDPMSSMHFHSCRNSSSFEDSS
Sequence of Casein kinase II subunit alpha (Homo sapiens) (P68400 whole entry, looked up, the tested form may be a part): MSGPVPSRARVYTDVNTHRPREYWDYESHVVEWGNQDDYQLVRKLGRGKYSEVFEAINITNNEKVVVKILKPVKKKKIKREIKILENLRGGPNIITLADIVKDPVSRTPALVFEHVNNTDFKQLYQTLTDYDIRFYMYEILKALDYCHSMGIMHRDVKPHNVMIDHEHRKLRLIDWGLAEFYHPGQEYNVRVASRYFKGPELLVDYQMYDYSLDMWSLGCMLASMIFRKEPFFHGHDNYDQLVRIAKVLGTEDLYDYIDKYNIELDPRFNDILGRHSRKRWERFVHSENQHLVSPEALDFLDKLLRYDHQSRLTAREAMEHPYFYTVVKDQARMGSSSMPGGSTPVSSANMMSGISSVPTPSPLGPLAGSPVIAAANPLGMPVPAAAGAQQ
Sequence of Mitogen-activated protein kinase kinase kinase kinase 2 (Homo sapiens) (Q12851 whole entry, the tested form may be a part): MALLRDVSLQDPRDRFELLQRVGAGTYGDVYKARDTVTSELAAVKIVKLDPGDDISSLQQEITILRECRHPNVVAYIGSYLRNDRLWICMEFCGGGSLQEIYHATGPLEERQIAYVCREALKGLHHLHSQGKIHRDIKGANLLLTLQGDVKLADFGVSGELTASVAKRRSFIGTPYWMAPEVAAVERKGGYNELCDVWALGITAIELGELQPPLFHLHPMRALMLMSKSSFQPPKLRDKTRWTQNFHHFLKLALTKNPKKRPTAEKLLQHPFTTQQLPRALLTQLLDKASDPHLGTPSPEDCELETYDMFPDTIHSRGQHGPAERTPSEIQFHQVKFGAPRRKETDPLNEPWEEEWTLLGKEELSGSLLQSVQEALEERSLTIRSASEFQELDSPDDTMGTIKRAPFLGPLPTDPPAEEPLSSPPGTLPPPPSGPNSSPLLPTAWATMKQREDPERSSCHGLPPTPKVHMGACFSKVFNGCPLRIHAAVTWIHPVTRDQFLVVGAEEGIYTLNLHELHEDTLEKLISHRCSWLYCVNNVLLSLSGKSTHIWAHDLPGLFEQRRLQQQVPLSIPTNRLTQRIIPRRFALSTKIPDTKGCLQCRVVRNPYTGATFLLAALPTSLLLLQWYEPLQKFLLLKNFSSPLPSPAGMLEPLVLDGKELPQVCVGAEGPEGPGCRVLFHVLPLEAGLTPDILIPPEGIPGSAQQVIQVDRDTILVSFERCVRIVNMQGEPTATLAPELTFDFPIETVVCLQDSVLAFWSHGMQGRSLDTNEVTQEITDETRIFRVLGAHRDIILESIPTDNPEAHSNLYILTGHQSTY
Sequence of Tyrosine-protein kinase ABL1 (Homo sapiens), P00519 [F317I] (P00519 whole entry F317I, the tested form may be a part): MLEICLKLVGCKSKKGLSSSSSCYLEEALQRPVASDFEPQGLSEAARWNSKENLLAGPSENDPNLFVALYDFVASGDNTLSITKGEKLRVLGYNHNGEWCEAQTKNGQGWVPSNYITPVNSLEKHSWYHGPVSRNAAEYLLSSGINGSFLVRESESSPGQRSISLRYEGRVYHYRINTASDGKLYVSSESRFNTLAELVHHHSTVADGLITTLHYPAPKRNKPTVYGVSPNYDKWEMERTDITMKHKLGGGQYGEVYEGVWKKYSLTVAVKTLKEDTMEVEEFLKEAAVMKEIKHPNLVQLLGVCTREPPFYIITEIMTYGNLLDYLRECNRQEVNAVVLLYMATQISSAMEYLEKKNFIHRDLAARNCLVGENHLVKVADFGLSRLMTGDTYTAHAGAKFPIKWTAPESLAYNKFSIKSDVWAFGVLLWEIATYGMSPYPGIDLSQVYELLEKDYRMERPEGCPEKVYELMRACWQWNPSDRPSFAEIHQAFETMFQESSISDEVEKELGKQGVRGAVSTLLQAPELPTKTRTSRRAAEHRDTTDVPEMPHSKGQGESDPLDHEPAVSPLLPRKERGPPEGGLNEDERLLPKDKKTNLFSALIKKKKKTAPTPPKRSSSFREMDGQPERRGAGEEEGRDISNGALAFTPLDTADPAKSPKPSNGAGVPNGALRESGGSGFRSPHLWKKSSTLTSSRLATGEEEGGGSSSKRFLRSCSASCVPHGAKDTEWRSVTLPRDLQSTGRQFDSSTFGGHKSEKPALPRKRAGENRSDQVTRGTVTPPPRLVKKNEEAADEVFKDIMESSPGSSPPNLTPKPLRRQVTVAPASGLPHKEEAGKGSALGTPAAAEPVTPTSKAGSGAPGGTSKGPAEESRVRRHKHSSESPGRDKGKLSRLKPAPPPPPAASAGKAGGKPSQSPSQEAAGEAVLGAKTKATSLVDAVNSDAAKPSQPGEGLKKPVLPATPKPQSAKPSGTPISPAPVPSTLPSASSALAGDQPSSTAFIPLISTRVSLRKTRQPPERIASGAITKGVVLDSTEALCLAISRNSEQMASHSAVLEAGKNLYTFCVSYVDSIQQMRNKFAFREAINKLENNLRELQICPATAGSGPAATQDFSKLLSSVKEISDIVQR

With `COCCN[C@H]1CC[C@H](Nc2cc(-c3csc(NCC4(C#N)CCOCC4)n3)c(Cl)cn2)CC1`, the Activity was 100% in [1]; 81% in [2]; 56% in series [3]; 100% in series [5]; 100% in series [6]; 61% in [7]. In addition, the Activity in series [8] turned out to be 95%; in series [11], 100%; in series [12] it was 94%; in [13], 100%; in series [14] it was 100%; in [15] it was 98%. In addition, the Activity turned out to be 100% in series [16], 86% in series [17] and 98% in [18]. The inhibition result in [4] was “inactive”. The AUC(0-inf) (commonly the area under the concentration-time curve extrapolated to infinity) in series [9] is 408 ng·h/mL. In the series listed under Homo sapiens, the Ratio IC50 was above 1000. Further, the clearance (commonly a measure of how efficiently the substance is removed, as volume per time) in series [10] is 11.9 mL/min/kg. The GI50 (usually the concentration at which growth is held to half of that of the control) in the series with HL-60 worked out at 56 nM.

Source of the values: ChEMBL document CHEMBL4261600 (Eur J Med Chem, 2018).
